These results are taken from publication PMC6899483 (ChemMedChem, 2019).

Several values for one entry are separate records, joined by “and”; a condition that tells them apart may be missing. Identical values can stand only once. A value given as a limit tells only on which side of the number the result lay.

One data set concerns Pf (3D7). In words: Plasmodium falciparum screening. Format: cell-based. Summed up: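 Asexual intraerythrocytic P. falciparum 3D7 grown in expired human transfusion red cells. EC50 is reported with its 95% confidence interval, and n is the number of screening replicates.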
The nature of data set [1]: mouse microsomal clearance. Format: in vitro ADME. The following applies: mouse liver microsomes. The procedure, abridged: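 Intrinsic clearance is measured in mouse liver microsomes and expressed as mL min−1 (g liver)−1.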
A further data set deals with HepG2. In words: mammalian cell growth inhibition assay. Format: cell-based. The following applies: Homo sapiens, HepG2, read-out: EC50 HepG2, mammalian cell counter-screen. Summed up:
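HepG2 counter-screen values are EC50s, each with its number of screening replicates (n) and a 95% confidence interval.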
For orientation: A counterscreen serves to expose hits that act by an unwanted route or on another target.

On to `Cc1ccc(NC(C)(C)C(=O)Nc2ccc(F)c(Cl)c2)cc1S(=O)(=O)N1CCOCC1` [Compound 28, N-(3-chloro-4-fluorophenyl)-2-methyl-2-{[4-methyl-3-(morpholinosulfonyl)phenyl]amino}propanamide], for which the “improvement in antimalarial potency relative to compound 1” value in the data set with Pf (3D7) (Pf (3D7)) is ~20 fold and > 10 fold. Moreover, the EC50 with Pf (3D7) (Plasmodium falciparum, 3D7, read-out: EC50 Pf (3D7)) is 7 nM; with HepG2, above 25000 nM. In data set [1], the “Mouse microsomal CLint” value was > 50 mL min^−1 (g liver)^−1.

By EC50 is commonly meant the concentration giving half of the maximal effect.
